An excerpt weighted towards active compounds, which were near 2.3% of everything screened.
PAX8 reporter: inhibitors of PAX8-driven TPO luciferase reporter, primary screen, RMG-I cells, single concentration. SteadyGlo, 24 h. inhibition, % at 12.6 µM. 360,000 compounds, 1.2% hits;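 active = mean replicate inhibition at least 60% with every replicate also reaching 60%; inconclusive = only one of the two criteria is met; inactive = mean below 60% and not all replicates reaching 60%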;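 also: luciferase light reporting Pax8 driven TPO promoter activity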
FN deposition inh: inhibitors of fibronectin matrix deposition, primary screen, AH1F cells, Alexa488-fibronectin fluorescence, plate reader | AH1F fibroblasts, overnight | inhibition, % at 12.6 µM | 350,000 compounds, 0.086% hits | AID 743247, 2014;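 active = mean inhibition across replicates of 30% or more, regardless of how many single replicates reach that level; inconclusive = mean under 30% yet at least half of replicates reach 30%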
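Material: AH1F fibroblast monolayer depositing Alexa488-labelled fibronectin into matrix / Amount: 10000 AH1F cells per well / Signal: fluorescence 485/525 nm / Medium: DMEM, 2% serum / Compound: single dose, pinned / Incubation: 1 h cell adhesion before compound, then overnight fibronectin incubation / Reagent: Alexa488-FN, 24 nM final / Read-out: inhibition of fibronectin deposition signal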
PGC1a acetyl inh: inhibitors of PGC1a acetylation signal, primary screen, cell-based, U2OS, AlphaScreen, inhibitor mode; AlphaScreen anti-acetyl-lysine; with virally co-expressed GCN5 acetyltransferase; inhibition, % at 15.6 µM; 350,000 compounds, 0.17% hits; AID 651687, 2012;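 active = every replicate shows inhibition of at least 40%; inconclusive = mean inhibition at least 40% but some replicate below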
F508del corr: F508del CFTR correction, initial screen, CFBE line, single point; CFBE cells, YFP halide quenching; stimulated with forskolin plus potentiator P3; % fluorescence drop versus neutral controls; activity (quench increase), % at 7.58 µM; 350,000 compounds, 0.36% hits; AID 720511, 2013;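 active = mean added fluorescence quench of at least 8% versus neutral control, with both replicates also reaching 8%; inconclusive = only one of the mean or replicate conditions met; inactive = mean below 8% and not both replicates reaching 8%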;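 also: cells transiently co-express mutant CFTR-F508del with the halide-sensitive YFP; corrector assay measuring rescue of mutant channel to the surface after 24 h compound exposure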
Env fusion inh: inhibitors of HIV-1 Env-driven cell-cell fusion, primary screen, HeLa-JRFL effector, CEM21 target cells, luciferase | AID 651610, 2012 | 360,000 compounds, 1.1% hits | inhibition, % at 12.3 µM;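 active = mean replicate inhibition score of at least 50 and every replicate individually at or above 50; inconclusive = only one of the two criteria met; inactive = mean below 50 and not all replicates reaching 50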
EWS-Fli inh: EWS/Fli-driven NR0B1 reporter inhibitors, primary screen, A673 cells, NR0B1 luciferase, luminescence, MLPCN library. AID 651661, 2012. 350,000 compounds, 0.67% hits. viability-normalised. inhibition, % at 12.6 µM;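 active = mean inhibition of at least 50% after viability correction, with every replicate also passing that limit; inconclusive = mean reaches 50% but only one of two replicates passes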;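 also: firefly luciferase signal divided by Alamar Blue viability fluorescence both relative to DMSO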
Hits are given with their value; - = inactive; ? = inconclusive; . = no result shown; [ ] = another dose, or the depositor's remark.

SMILES	PAX8 reporter	FN deposition inh	PGC1a acetyl inh	F508del corr	Env fusion inh	EWS-Fli inh
CN(C)C(=O)[C@H]1[C@H](CO)[C@H]2Cn3c(ccc(C4=CCCC4)c3=O)[C@@H]1N2CC1CCCC1	.	.	.	-	.	-
CO[C@H](CN(C)C(=O)c1ccccc1F)[C@H](C)CN([C@H](C)CO)S(=O)(=O)c1ccc(C)cc1	.	-	-	-	.	-
Cc1ccccc1C(=O)N1CCN(c2ccc(NC(=O)c3ccc([N+](=O)[O-])o3)cc2)CC1	-	-	.	-	-	61
Clc1ccc2[nH]c(-c3ccccc3)cc2c1	.	.	-	.	.	.
COc1ccc2[nH]c(C(=O)N/N=C/c3ccc(OC)c(O)c3)cc2c1	-	-	.	11.2	-	-
CCN(CC)c1ccc(/C=C(/C#N)c2nc3ccc(C)cc3[nH]2)c(OC(C)C)c1	.	.	-	17	.	-
COc1ccc(NC(=O)N(C)C[C@H]2OCCCC[C@@H](C)Oc3ccc(NS(=O)(=O)c4c(C)noc4C)cc3C(=O)N([C@H](C)CO)C[C@H]2C)cc1	-	.	-	-	-	-
O=C(C[C@@H]1CC[C@H](NC(=O)CN2CCOCC2)[C@H](CO)O1)NCc1cccc(F)c1	-	-	-	-	-	-
CO[C@H]1CN(C)C(=O)c2ccc(NC(C)=O)cc2OC[C@@H](C)N(CC2CCCCC2)C[C@@H]1C	-	-	-	-	.	-
O=C(Nc1ccccc1N1CCN(C(=O)c2ccc(Cl)cc2)CC1)c1ccc([N+](=O)[O-])o1	.	.	-	.	.	.
COc1ccc(S(=O)(=O)N2CCCCC2)cc1NC(=O)CN(Cc1ccco1)Cc1ccco1	-	.	-	-	76.2	-
NC(=S)N/N=C/c1cccc(O)c1O	-	-	-	-	-	-
NC(=S)NN=Cc1nccc2ccccc12	-	.	-	9.7	-	-
C[C@@H]1CN([C@@H](C)CO)C(=O)c2cc(NC(=O)Nc3ccc(F)cc3)ccc2O[C@@H](C)CCCCO[C@H]1CN(C)Cc1ccncc1	-	-	-	-	-	-
Cc1sc2ncnc(N3CCN(c4ncccn4)CC3)c2c1C	.	.	-	.	.	.
Cc1oc(-c2ccccc2F)nc1CN1CCC(C(=O)NCCC2=CCCCC2)CC1	.	-	.	.	90	.
COc1cccc(NC(=O)N(C)C[C@@H]2OCc3ccccc3-c3c(n(C)c4ccccc34)C(=O)N([C@@H](C)CO)C[C@@H]2C)c1	-	-	-	-	57[16.7 µM]	-
C[C@H]1CN([C@@H](C)CO)S(=O)(=O)c2ccc(-c3ccc(F)cc3)cc2O[C@H]1CN(C)C(=O)Nc1ccc(F)cc1	.	-	-	-	-	-
Cc1ccc(NC(=O)Nc2nnc(CSCCOc3ccc(Cl)cc3)s2)cc1	-	-	.	.	-	-
CCOC(=O)c1nc(C)sc1-c1ccnn1S(=O)(=O)c1ccccc1C(F)(F)F	-	-	-	9.8	-	-
CCCC(=O)N1CC2(CN[C@@H](CO)c3c2c2ccc(OC)cc2n3C)C1	.	.	-	-	.	-
O=C(CSc1nnc(-c2ccc(Br)cc2)o1)Nc1cccc(C(=O)O)c1	83	.	-	-	88	.
CC(C)CC#Cc1ccc2c(c1)O[C@H](CN(C)Cc1cccc(F)c1)[C@@H](C)CN([C@@H](C)CO)S2(=O)=O	.	-	-	-	-	62.1
C[C@@H]1CN([C@H](C)CO)C(=O)c2cccc(NC(=O)Nc3ccc(C(F)(F)F)cc3)c2O[C@H]1CN(C)CC1CC1	78.1	.	-	-	-	-
COc1cccc(S(=O)(=O)N(C)C[C@H]2Oc3cc(C#CCC(C)C)ccc3S(=O)(=O)N([C@H](C)CO)C[C@H]2C)c1	.	-	-	-	72.9[16.7 µM]	-
SMILES	PAX8 reporter	FN deposition inh	PGC1a acetyl inh	F508del corr	Env fusion inh	EWS-Fli inh
CCCN(C)C[C@@H]1OCCCC[C@@H](C)Oc2ccc(NS(=O)(=O)c3ccc(F)cc3)cc2C(=O)N([C@H](C)CO)C[C@@H]1C	-	-	-	-	-	-
COCC(C)NC(=O)CCS(=O)(=O)c1nc(-c2ccc(OC)cc2)cc(C(F)(F)F)n1 (stereo not drawn)	.	.	-	.	.	.
COc1ccc(CNC(=O)CN(Cc2ccc(Cl)cc2)S(=O)(=O)c2ccccc2)cc1	.	-	-	.	59	.
CC(=O)c1cccc(-c2ccnc3c2CC(C(=O)NCc2ccc(N4CCN(C)CC4)cc2)O3)c1 (stereo not drawn)	-	-	.	-	-	-
Cc1ccc(-c2nnc(SCC(=O)Nc3ccccc3N3CCOCC3)o2)cc1	-	.	-	.	-	.
O=C(Nc1ccccc1F)N1CCCCN2[C@H](CO)[C@@H](c3ccc(C4=CCCCC4)cc3)[C@H]2C1	-	.	-	-	.	-
COc1cc(/C=N/NC(=O)c2cc(-c3c(C)nn(-c4ccccc4)c3C)n[nH]2)ccc1O	69.4	-	.	13.6	-	-
NCCc1c(-c2ccccc2)n(-c2ccccc2)c2ccccc12	-	44	-	-	-	-
CO[C@@H]1CN(C)C(=O)c2ccc(NC(=O)CC(F)(F)F)cc2OC[C@@H](C)N(S(=O)(=O)c2cn(C)cn2)C[C@@H]1C	-	-	-	-	-	-
O=C(/C=C/c1ccccc1)NCCc1ccc2c(c1)OCCO2	69	-	.	.	-	-
O=C(Nc1ccc(S(=O)(=O)NC2=NCCCCC2)cc1)c1ccc([N+](=O)[O-])s1	94.8	-	-	-	-	59.4
CC1CC(C)CN(S(=O)(=O)N2CCCC(C(=O)NCc3ccccc3Cl)C2)C1 (stereo not drawn)	-	-	-	-	-	-
C[C@H]1CN(C)C(=O)c2cccc(N(C)C)c2O[C@H]1CN(C)C(=O)OC(C)(C)C	.	-	.	.	.	.
COc1ccc(/C=C2\C(=O)NC(=O)c3ccccc32)cc1OC	-	-	.	-	.	-
CCOC(=O)c1sc(/N=C/N(C)C)nc1C	117	-	-	-	.	-
COCC(=O)Nc1ccc2c(c1)OC[C@H](C)N(C(=O)c1cnccn1)C[C@H](C)[C@@H](OC)CN(C)C2=O	-	-	-	-	.	-
